Results from ChEMBL document CHEMBL1156574, “Synthesis and biological properties of benzothiazole, benzoxazole, and chromen-4-one analogues of the potent antitumor agent 2-(3,4-dimethoxyphenyl)-5-fluorobenzothiazole (PMX 610, NSC 721648)” (J Med Chem, 2008).
The source made the active and inactive calls. The calls are words filed in the database; no cut-off is given here.

Tests used:
[1] = Antiproliferative activity against estrogen receptor deficient human MDA468 cells after 72 hrs by MTT assay; type: functional; conditions: MDA-MB-468, 72 h
Procedure, shortened: (§1)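 Growth inhibition was tested in triplicate in breast lines MCF-7 (ER +ve) and MDA 468 (ER −ve). Values are means of three independent experiments, reported as GI50.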

[2] = test system: MCF7; assay: Antiproliferative activity against estrogen receptor positive human MCF7 cells after 72 hrs by MTT assay; type: functional; conditions: MCF7, 72 h; procedure, shortened: as §1
[3] = Cell cycle arrest in estrogen receptor deficient human MDA468 cells assessed as accumulation at G2/M phase at 0.1 uM after 72 hrs by flow cytometry; type: functional, cell-based; conditions: MDA-MB-468
Procedure, shortened: (§2)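 MDA 468 breast cells were left untreated or exposed for 24–72 h. Cellular DNA content was measured by flow cytometry, with 10 000 events per sample. Percentages in pre-G1, G1, S and G2/M were taken from the DNA histograms and compared with the nontreated control. Independent analyses were run ≥3 times.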

[4] = Cell cycle arrest in estrogen receptor deficient human MDA468 cells assessed as accumulation at G2/M phase at 0.1 uM after 48 hrs by flow cytometry; type: functional, cell-based; conditions: MDA-MB-468; procedure, shortened: as §2
[5] = Cell cycle arrest in estrogen receptor deficient human MDA468 cells assessed as accumulation at G2/M phase at 0.1 uM after 24 hrs by flow cytometry; type: functional, cell-based; conditions: MDA-MB-468; procedure, shortened: as §2
[6] = biological target: T1, Aryl hydrocarbon receptor (Rattus norvegicus, UniProt P41738); assay: Displacement of [3H]tetrachlorodibenzo-p-dioxin from aryl hydrocarbon receptor in CRL:WI rat liver cytosol
T1 sequence (P41738 whole entry): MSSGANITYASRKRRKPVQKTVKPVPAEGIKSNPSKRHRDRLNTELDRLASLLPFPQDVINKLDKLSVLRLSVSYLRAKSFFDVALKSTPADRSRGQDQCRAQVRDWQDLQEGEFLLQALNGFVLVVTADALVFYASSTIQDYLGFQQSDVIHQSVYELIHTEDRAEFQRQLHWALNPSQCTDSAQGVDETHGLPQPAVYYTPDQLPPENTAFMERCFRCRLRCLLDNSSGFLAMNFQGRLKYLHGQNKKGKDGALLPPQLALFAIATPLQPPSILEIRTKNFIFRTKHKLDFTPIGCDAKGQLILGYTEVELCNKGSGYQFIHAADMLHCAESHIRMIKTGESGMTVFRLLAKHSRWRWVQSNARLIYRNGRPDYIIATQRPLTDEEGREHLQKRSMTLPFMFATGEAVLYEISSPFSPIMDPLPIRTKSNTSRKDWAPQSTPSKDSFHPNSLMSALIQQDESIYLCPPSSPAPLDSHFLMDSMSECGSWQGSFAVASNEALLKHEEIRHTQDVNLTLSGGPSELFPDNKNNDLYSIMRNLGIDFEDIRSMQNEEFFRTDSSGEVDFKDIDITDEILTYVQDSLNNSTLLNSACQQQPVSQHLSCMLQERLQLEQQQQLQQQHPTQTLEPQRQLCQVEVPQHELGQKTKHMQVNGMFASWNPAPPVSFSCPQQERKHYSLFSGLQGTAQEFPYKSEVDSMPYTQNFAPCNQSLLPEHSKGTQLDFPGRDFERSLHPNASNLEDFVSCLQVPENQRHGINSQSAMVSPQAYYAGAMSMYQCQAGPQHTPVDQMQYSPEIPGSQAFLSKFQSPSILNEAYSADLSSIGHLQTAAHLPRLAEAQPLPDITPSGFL
Procedure, shortened: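 Aryl hydrocarbon receptor binding was measured in CRL:WI rat liver cytosol by displacement of [3H]tetrachlorodibenzo-p-dioxin. IC50 was determined, and Ki was also reported.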

[7] = test system: MCF7; assay: Antiproliferative activity against human estrogen receptor positive MCF7 cells after 72 hrs by MTT assay in presence of aryl hydrocarbon receptor antagonist alpha-naphthoflavone; type: functional; conditions: MCF7, 72 h
[8] = Antiproliferative activity against estrogen receptor deficient human MDA468 cells after 72 hrs by MTT assay in presence of aryl hydrocarbon receptor antagonist alpha-naphthoflavone; type: functional; conditions: MDA-MB-468, 72 h
[9] = Cell cycle arrest in estrogen receptor deficient human MDA468 cells assessed as accumulation at S phase at 1 uM after 24 hrs by flow cytometry; type: functional, cell-based; conditions: MDA-MB-468; procedure, shortened: as §2
[10] = Cell cycle arrest in estrogen receptor deficient human MDA468 cells assessed as accumulation at G2/M phase at 1 uM after 24 hrs by flow cytometry; type: functional, cell-based; conditions: MDA-MB-468; procedure, shortened: as §2
[11] = test system: MDA-MB-468; assay: Induction of apoptosis in estrogen receptor deficient human MDA468 cells assessed as accumulation at preG1 phase at 1 uM after 24 hrs by flow cytometry; type: functional, cell-based; procedure, shortened: as §2

SMILES: CS(=O)(=O)c1ccc2nc(-c3ccc(O)cc3)sc2c1
- GI50 [1]: 42.2 µM
- GI50 [2]: 62.3 µM

SMILES: COc1ccc(-c2nc3cc(F)ccc3o2)c(OC)c1
- GI50 [1]: 0.54 µM
- GI50 [2]: 2.16 µM

SMILES: Oc1ccc(-c2nc3ccc(F)cc3s2)cc1
- GI50 [1]: 0.5 µM
- GI50 [2]: 54 µM

SMILES: COc1ccc(-c2cc(=O)c3ccc(F)cc3o2)cc1OC
- GI50 [1]: 0.45 µM
- GI50 [2]: 27.9 µM

SMILES: COc1ccc(-c2nc3ccc(F)cc3o2)cc1
- GI50 [1]: 9.55 µM
- GI50 [2]: 41 µM

SMILES: COc1ccc(-c2nc3cc(F)ccc3s2)cc1OC
- Activity [3]: Active
- Activity [4]: Active
- Activity [5]: Active
- IC50 [6]: 0.025 µM
- Ki [6]: 0.0068 µM
- GI50 [1]: < 0.0001 µM
- GI50 [7]: 0.514 µM
- GI50 [2]: < 0.0001 µM
- GI50 [8]: 0.27 µM

SMILES: CCOc1ccc2nc(-c3ccc(O)cc3)sc2c1
- GI50 [1]: > 100 µM
- GI50 [2]: > 100 µM

SMILES: COc1ccccc1-c1nc2cc(F)ccc2o1
- GI50 [1]: 0.27 µM
- GI50 [2]: 0.36 µM

SMILES: Oc1ccc(-c2nc3ccc(Cl)cc3s2)cc1
- GI50 [1]: 0.28 µM
- GI50 [2]: 26.5 µM

SMILES: COc1ccc(-c2nc3cc(F)ccc3o2)cc1
- GI50 [1]: 0.76 µM
- GI50 [2]: 22.7 µM

SMILES: COc1cc(OC)cc(-c2nc3cc(F)ccc3o2)c1
- GI50 [1]: 0.79 µM
- GI50 [2]: 45.4 µM

SMILES: Oc1ccc(-c2nc3cc(F)ccc3s2)cc1
- GI50 [1]: 0.21 µM
- GI50 [2]: 0.4 µM

SMILES: COc1cc(-c2nc3cc(F)ccc3o2)cc(OC)c1OC
- GI50 [1]: 2.58 µM
- GI50 [2]: 16 µM

SMILES: COc1cc(-c2nc3ccc(F)cc3o2)cc(OC)c1OC
- GI50 [1]: 0.037 µM
- GI50 [2]: 1.09 µM

SMILES: COc1ccc2nc(-c3ccc(O)cc3)sc2c1
- GI50 [1]: 9.67 µM
- GI50 [2]: 45.8 µM

SMILES: COc1cccc(-c2nc3cc(F)ccc3o2)c1
- GI50 [1]: 0.87 µM
- GI50 [2]: 39.5 µM

SMILES: Fc1ccc2oc(-c3ccc4c(c3)OCO4)nc2c1
- GI50 [1]: 14.5 µM
- GI50 [2]: 61.4 µM

SMILES: COc1ccc(-c2cc(=O)c3cc(F)ccc3o2)cc1OC
- GI50 [1]: 20.6 µM
- GI50 [2]: 83.4 µM

SMILES: Oc1ccc(-c2nc3ccc(Br)cc3s2)cc1
- GI50 [1]: 0.28 µM
- GI50 [2]: 4.16 µM

SMILES: COc1cccc(-c2nc3ccc(F)cc3o2)c1
- GI50 [1]: 2.02 µM
- GI50 [2]: 35.1 µM

SMILES: COc1ccc(-c2nc3ccc(F)cc3o2)c(OC)c1
- GI50 [1]: 3.29 µM
- GI50 [2]: 69.9 µM

SMILES: Fc1ccc2nc(-c3ccc4c(c3)OCO4)oc2c1
- GI50 [1]: 6.77 µM
- GI50 [2]: 19.2 µM

SMILES: COc1ccc(-c2nc3cc(F)ccc3[nH]2)cc1OC
- Activity [5]: inactive
- Activity [9]: inactive
- GI50 [1]: 94.4 µM
- GI50 [2]: 85.7 µM

SMILES: COc1ccccc1-c1nc2ccc(F)cc2o1
- GI50 [1]: 1.19 µM
- GI50 [2]: 0.82 µM

SMILES: COc1cc(OC)cc(-c2nc3ccc(F)cc3o2)c1
- GI50 [1]: 0.46 µM
- GI50 [2]: 3.72 µM

SMILES: COc1ccc(-c2nc3ccc(F)cc3o2)cc1OC
- GI50 [1]: 0.017 µM
- GI50 [2]: 3.53 µM

SMILES: CCc1ccc2nc(-c3ccc(O)cc3)sc2c1
- GI50 [1]: > 100 µM
- GI50 [2]: > 100 µM

SMILES: Oc1cccc(-c2nc3cc(F)ccc3s2)c1
- GI50 [1]: 0.2 µM
- GI50 [2]: 0.57 µM

SMILES: COc1ccc(-c2nc3cc(F)ccc3o2)cc1OC
- Activity [5]: inactive
- Activity [9]: Active
- Activity [10]: Active
- Activity [11]: Active
- GI50 [1]: 0.33 µM
- GI50 [2]: 0.83 µM

SMILES: COc1cccc(OC)c1-c1nc2cc(F)ccc2o1
- GI50 [1]: 22 µM
- GI50 [2]: 58.1 µM

SMILES: COc1cccc(OC)c1-c1nc2ccc(F)cc2o1
- GI50 [1]: 98.6 µM
- GI50 [2]: 90.7 µM

SMILES: Oc1ccc(-c2nc3cc(C(F)(F)F)ccc3s2)cc1
- GI50 [1]: 0.1 µM
- GI50 [2]: 13.8 µM
